Here are results for 30 compounds from ChEMBL document CHEMBL4017497, “Structure-Affinity Relationships and Structure-Kinetics Relationships of Pyrido[2,1-f]purine-2,4-dione Derivatives as Human Adenosine A3 Receptor Antagonists” (J Med Chem, 2017).

Experiment [1] addresses T1, Adenosine receptor A3 (Homo sapiens) (UniProt P0DMS8).
T1 sequence (whole entry): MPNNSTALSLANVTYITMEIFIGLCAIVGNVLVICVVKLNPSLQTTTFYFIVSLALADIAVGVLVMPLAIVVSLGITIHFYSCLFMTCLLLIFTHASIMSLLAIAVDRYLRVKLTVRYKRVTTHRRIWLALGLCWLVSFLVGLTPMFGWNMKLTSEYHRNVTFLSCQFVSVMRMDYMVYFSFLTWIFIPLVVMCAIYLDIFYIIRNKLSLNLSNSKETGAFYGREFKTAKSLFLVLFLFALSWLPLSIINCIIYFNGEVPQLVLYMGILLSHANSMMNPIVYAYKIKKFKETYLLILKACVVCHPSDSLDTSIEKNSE
Briefly: Displacement of [3H]PSB-11 from human adenosine A3 receptor expressed on CHO cell membranes assessed as kinetic rate index at IC50 measured after 240 mins by scintillation spectrometry. The essentials: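 Dual-point competition association at 10 °C. […] Specific binding read at 20 min (t1) and 240 min (t2); KRI derived from these two time points. n = 2 or 3.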
For orientation: In a radioligand displacement assay an active substance lowers the binding of a labelled ligand.

The target in experiment [2] is T2, Adenosine receptor A3 (Homo sapiens, UniProt P0DMS8).
T2 sequence (P0DMS8 whole entry): T1 sequence (whole entry)
Briefly: (§1) Displacement of [3H]PSB-11 from human adenosine A3 receptor expressed on CHO cell membranes after 2 hrs by scintillation spectrometry.

Experiment [3] addresses T1, Adenosine receptor A3 (Homo sapiens). Described as §1.
For experiment [4] the target is unchanged. The experiment can be described thus: Displacement of [3H]PSB-11 from human adenosine A3 receptor expressed on CHO cell membranes assessed as dissociation rate constant after 120 mins by scintillation spectrometry.
For experiment [5] the target is unchanged. The experiment can be described thus: Displacement of [3H]PSB-11 from human adenosine A3 receptor expressed on CHO cell membranes assessed as association rate constant after 120 mins by scintillation spectrometry.
The target of experiment [6] is T2, Adenosine receptor A3. The experiment can be described thus: Antagonist activity at human adenosine A3 receptor expressed in CHO cell membranes assessed as inhibition of 2-Cl-IB-MECA-induced [35S]GTPgammaS binding preincubated with or without for 60 mins followed by addition of 2-Cl-IB-MECA and [35S]GTPgammaS measured after 30 mins. In kind it is functional. The settings on record: read-out: pA2 (converted).

Experiment [7] concerns the target T2, Adenosine receptor A3. Briefly: Antagonist activity at human adenosine A3 receptor expressed in CHO cell membranes assessed as inhibition of 2-Cl-IB-MECA-induced [35S]GTPgammaS binding measured after 30 mins. As to conditions: read-out: pA2 (converted). Format: functional. The essentials:
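CHOhA3 membranes (15 μg) in 50 mM Tris-HCl, 5 mM MgCl2, 1 mM EDTA, 0.05% BSA, 1 mM DTT, pH 7.4, with 1 μM GDP and 5 μg saponin. […] 2-Cl-IB-MECA 0.1 nM–10 μM with ~0.3 nM [35S]GTPγS, 30 min at 25 °C. Filtration. Schild analysis from EC50 shifts gives pA2 and slope.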
In general terms: Binding of GTPγS marks nucleotide exchange on a G protein.

Regarding `COc1ccn2c(c1)nc1c2c(=O)n(CCC(C)(C)C)c(=O)n1Cc1ccccc1`, in experiment [1], the Activity index stood at 0.95. At Adenosine receptor A3 [2], the affinity, expressed as Ki, was 8 nM. Also, the inhibition entry in experiment [3] was “Dose-dependent effect”.
Turning to `C=CCCn1c(=O)c2c(nc3cc(OC)ccn32)n(Cc2ccccc2)c1=O`, in experiment [1], the Activity index came out at 1.23. The Ki (in general, a measure of affinity in units of concentration, obtained from inhibition or displacement) at Adenosine receptor A3 [2] was 1.4 nM. Also, the inhibition entry in experiment [3] was “Dose-dependent effect”.
For `COc1ccn2c(c1)nc1c2c(=O)n(CC(C)C)c(=O)n1Cc1ccccc1`, in experiment [1], the Activity index was determined as 1.64. Further, the K in experiment [4] came to 2 ×10⁻⁴ /s; in experiment [5], 7.8 ×10⁵ /M/s. Besides, the Ki at Adenosine receptor A3 [2] was determined as 1.2 nM. Also, the inhibition entry in experiment [3] is “Dose-dependent effect”.
Take `C=CCn1c(=O)c2c(nc3cc(OC)ccn32)n(Cc2ccccc2)c1=O`: in experiment [1], the Activity index turned out to be 0.72. The same compound came in with a Ki on Adenosine receptor A3 [2] of 5.9 nM. In addition, the inhibition entry in experiment [3] was “Dose-dependent effect”.
For `CCCCn1c(=O)c2c(nc3cc(OC)ccn32)n(Cc2ccccc2)c1=O`, in that order: 1.29, 1.5 nM and “Dose-dependent effect”.
Turning to `CCc1ccc(Cn2c(=O)n(CC3CC3)c(=O)c3c2nc2cc(OC)ccn23)cc1`, the Activity index in experiment [1] came out at 0.81. At Adenosine receptor A3 [2], the affinity, expressed as Ki, was 0.71 nM. In addition, the inhibition entry in experiment [3] was “Dose-dependent effect”.
In the case of `COc1ccn2c(c1)nc1c2c(=O)n(CC2CC2)c(=O)n1Cc1cccc(C)c1`, the Activity index in experiment [1] was determined as 1.18. This compound registered a Ki on Adenosine receptor A3 [2] of 1.5 nM. Moreover, in experiment [3], the inhibition entry is “Dose-dependent effect”.
Regarding `COc1ccn2c(c1)nc1c2c(=O)n(C)c(=O)n1Cc1ccccc1`, the Activity index in experiment [1] came out at 0.54. Besides, the affinity on Adenosine receptor A3 [2], expressed as Ki, was 20.8 nM. In experiment [3], the inhibition entry was “Dose-dependent effect”.
Regarding `COc1ccn2c(c1)nc1c2c(=O)n(CC2CC2)c(=O)n1Cc1ccc(C)cc1`, the inhibition entry in experiment [3] was “Dose-dependent effect”.
Regarding `COc1ccn2c(c1)nc1c2c(=O)n(CC2CC2)c(=O)n1Cc1ccc(Cl)cc1`, the Activity index in experiment [1] turned out to be 1.11. The K was found to be 8.2 ×10⁻⁴ /s in experiment [4] and 3 ×10⁶ /M/s in experiment [5]. In addition, the Ki at Adenosine receptor A3 [2] worked out at 1.2 nM. In experiment [3], the inhibition result is “Dose-dependent effect”.
For `CCCCCCCn1c(=O)c2c(nc3cc(OC)ccn32)n(Cc2ccccc2)c1=O`, in that order: 4.06, 6.2 ×10⁻⁵ /s, 4.2 ×10⁵ /M/s, 6.8 nM and “Dose-dependent effect”.
For `COc1ccn2c(c1)nc1c2c(=O)n(CCCO)c(=O)n1Cc1ccccc1`, the Activity index in experiment [1] turned out to be 1.04. This compound also displayed a Ki on Adenosine receptor A3 [2] of 81 nM. Besides, the inhibition entry in experiment [3] was “Dose-dependent effect”.
In the same order, the values of `C#CCn1c(=O)c2c(nc3cc(OC)ccn32)n(Cc2ccccc2)c1=O` are 1.2, 4.3 nM and “Dose-dependent effect”.
Regarding `CCCCCCn1c(=O)c2c(nc3cc(OC)ccn32)n(Cc2ccccc2)c1=O`, in experiment [1], the Activity index was 2.18. In addition, the K in experiment [4] worked out at 8.2 ×10⁻⁵ /s; in experiment [5], 2.3 ×10⁵ /M/s. In addition, affinity on Adenosine receptor A3 [2] was put at a Ki of 2.8 nM. In addition, in experiment [3], the inhibition entry is “Dose-dependent effect”.
For `COc1ccn2c(c1)nc1c2c(=O)n(CC2CC2)c(=O)n1CCc1ccccc1`, the Activity index in experiment [1] turned out to be 1.09. This compound also came in with a Ki on Adenosine receptor A3 [2] of 7.7 nM. In addition, in experiment [3], the inhibition result is “Dose-dependent effect”.
With `CCCCCn1c(=O)c2c(nc3cc(OC)ccn32)n(Cc2ccccc2)c1=O`, the Activity index in experiment [1] amounted to 1.11. In addition, the K in experiment [4] was 6 ×10⁻⁴ /s; in experiment [5], 1.1 ×10⁶ /M/s. Also, affinity at Adenosine receptor A3 [2] was put at a Ki of 3.5 nM. In addition, the inhibition entry in experiment [3] is “Dose-dependent effect”.
With `COc1ccn2c(c1)nc1c2c(=O)[nH]c(=O)n1Cc1ccccc1`, the Kb is 158 nM at Adenosine receptor A3 [6] and 63.1 nM at Adenosine receptor A3 [7]. For the same compound, the Activity index in experiment [1] stood at 0.38. Besides, the K in experiment [4] was determined as 1.4 ×10⁻² /s; in experiment [5], 5.3 ×10⁵ /M/s. Further, the Ki at Adenosine receptor A3 [2] was 108 nM. For the same compound, in experiment [3], the inhibition entry is “Dose-dependent effect”.
For the compound `COc1ccn2c(c1)nc1c2c(=O)n(CC2CC2)c(=O)n1Cc1ccc(Br)cc1`, the Activity index in experiment [1] was determined as 1.19. Moreover, at Adenosine receptor A3 [2], the Ki came out at 1.2 nM. The inhibition entry in experiment [3] was “Dose-dependent effect”.
Turning to `COc1ccn2c(c1)nc1c2c(=O)n(CC2CC2)c(=O)n1Cc1ccccc1`, the Activity index in experiment [1] came out at 2.68. For the same compound, the K in experiment [4] stood at 6 ×10⁻⁵ /s; in experiment [5], 2.8 ×10⁶ /M/s. The affinity at Adenosine receptor A3 [2], expressed as Ki, was 1 nM. Besides, the inhibition entry in experiment [3] was “Dose-dependent effect”.
For the compound `CCn1c(=O)c2c(nc3cc(OC)ccn32)n(Cc2ccccc2)c1=O`, in experiment [1], the Activity index was determined as 0.8. This compound showed a Ki at Adenosine receptor A3 [2] of 10.7 nM. Also, in experiment [3], the inhibition result was “Dose-dependent effect”.
For the compound `COc1ccn2c(c1)nc1c2c(=O)n(CC2CC2)c(=O)n1Cc1cccc(Cl)c1`, the Activity index in experiment [1] is 0.89. Further, the K worked out at 4.7 ×10⁻⁴ /s in experiment [4] and 8.2 ×10⁵ /M/s in experiment [5]. On Adenosine receptor A3 [2], this compound registered a Ki of 4.9 nM. In addition, in experiment [3], the inhibition entry is “Dose-dependent effect”.
`COc1ccc(Cn2c(=O)n(CC3CC3)c(=O)c3c2nc2cc(OC)ccn23)cc1`: the Activity index in experiment [1] was found to be 1.39. The K in experiment [4] stood at 7.8 ×10⁻⁵ /s; in experiment [5], 4.8 ×10⁵ /M/s. For the same compound, the Ki at Adenosine receptor A3 [2] is 1.4 nM. Moreover, the inhibition result in experiment [3] was “Dose-dependent effect”.
For `CCCn1c(=O)c2c(nc3cc(OC)ccn32)n(Cc2ccccc2)c1=O`, in that order: 0.99, 3.2 ×10⁻⁴ /s, 8.5 ×10⁵ /M/s, 3.2 nM and “Dose-dependent effect”.
For `COCCn1c(=O)c2c(nc3cc(OC)ccn32)n(Cc2ccccc2)c1=O`, in that order: 0.7, 6.3 ×10⁻⁴ /s, 4.3 ×10⁵ /M/s, 23 nM and “Dose-dependent effect”.
Regarding `COc1ccn2c(c1)nc1c2c(=O)n(CC2CC2)c(=O)n1Cc1ccc(Cl)c(Cl)c1`, the Activity index in experiment [1] was found to be 3.12. The K turned out to be 5.3 ×10⁻⁵ /s in experiment [4] and 1 ×10⁵ /M/s in experiment [5]. Also, the Ki at Adenosine receptor A3 [2] is 5.3 nM. The inhibition result in experiment [3] is “Dose-dependent effect”.
As to `COc1ccn2c(c1)nc1c2c(=O)n(C[Si](C)(C)C)c(=O)n1Cc1ccccc1`, in experiment [1], the Activity index stood at 1.36. In addition, at Adenosine receptor A3 [2], the affinity, expressed as Ki, was 2.7 nM. For the same compound, in experiment [3], the inhibition result was “Dose-dependent effect”.
In the same order, the values of `COc1ccn2c(c1)nc1c2c(=O)n(CC2CCC2)c(=O)n1Cc1ccccc1` are 1.48, 2.7 nM and “Dose-dependent effect”.
`COc1ccn2c(c1)nc1c2c(=O)n(CC(C)(C)C)c(=O)n1Cc1ccccc1`: the Activity index in experiment [1] worked out at 1.73. Further, the K in experiment [4] came out at 1.1 ×10⁻⁴ /s; in experiment [5] it was 5.5 ×10⁵ /M/s. Besides, the affinity at Adenosine receptor A3 [2] corresponds to a Ki of 3.5 nM. Moreover, the inhibition result in experiment [3] is “Dose-dependent effect”.
For `COc1ccn2c(c1)nc1c2c(=O)n(CCC(C)C)c(=O)n1Cc1ccccc1`, the Activity index in experiment [1] turned out to be 1.39. This compound came in with a Ki on Adenosine receptor A3 [2] of 3.5 nM. Moreover, the inhibition result in experiment [3] is “Dose-dependent effect”.
`COc1cccc(Cn2c(=O)n(CC3CC3)c(=O)c3c2nc2cc(OC)ccn23)c1`: the Activity index in experiment [1] came to 2.24. Further, the K was found to be 4.7 ×10⁻⁵ /s in experiment [4] and 4.8 ×10⁵ /M/s in experiment [5]. Further, the Ki at Adenosine receptor A3 [2] was found to be 0.38 nM. Moreover, the inhibition entry in experiment [3] is “Dose-dependent effect”. The Kb at Adenosine receptor A3 [7] was 1.26 nM.
